Key:
Felis catus [1] = species: Felis catus; assay: The mean area between curves for pupil diameter between treated and control eyes. The effect was tested in cats at a dose of 1.0 (ug/eye); format: functional
Procedure, shortened: (§1)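 Trained female cats, 2–3 kg, were dosed unilaterally with one 20 µL topical drop of drug in 0.9% NaCl/0.5% polysorbate 80, with vehicle in the contralateral eye. Horizontal pupil diameter was measured with a millimetre ruler under constant 10 lux illumination before dosing and at 1, 3, 6 and 23 h. Reported as maximal treated–control difference or as area between curves, per animal.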

Felis catus [2] = species: Felis catus; assay: 66 The maximal difference in Intraocular Pressure (IOP) between treated and control eyes. The effect was tested in cats at a dose of 3.0 (ug/eye); format: functional
Procedure, shortened: (§2)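 Domestic female cats, 2–3 kg, trained for IOP measurement. One eye received a topical drop (20 µL) of drug in 0.9% NaCl with 0.5% polysorbate 80; the other eye received vehicle. IOP was read by pneumatonometer under oxibuprocain local anaesthesia before dosing and at 1, 3, 6 and 23 h. The maximal treated-minus-control difference was taken. Area between curves is the treated-eye AUC minus control-eye AUC, per animal.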

Felis catus [3] = species: Felis catus; assay: The maximal difference in […] pupil diameter between treated and control eyes. The effect was tested in cats at a dose of 3.0 (ug/eye); format: functional; procedure, shortened: as §1
Felis catus [4] = species: Felis catus; assay: The mean area between curves for Intraocular Pressure (IOP) measured in treated and control eyes. The effect was tested in cats at a dose of 3.0 (ug/eye); format: functional; procedure, shortened: as §2
Felis catus [5] = species: Felis catus; assay: The mean ocular irritation in the treated eyes. An arbitrary scale of from 0 to 3 was used, 0 indicates absence of irritation and 3 complete closure of the lids. The effect was tested in cats at a dose of 1.0 (ug/eye); format: functional
Procedure, shortened: (§3)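 Ocular irritation was scored in the treated eye of trained female cats, 2–3 kg. Drug was given as one topical 20 µL drop in 0.9% NaCl with 0.5% polysorbate 80. The contralateral eye got vehicle only.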

Felis catus [6] = species: Felis catus; assay: The mean area between curves for Intraocular Pressure (IOP) measured in treated and control eyes. The effect was tested in cats at a dose of 1.0 (ug/eye); format: functional; procedure, shortened: as §2
Oryctolagus cuniculus [7] = species: Oryctolagus cuniculus; assay: The maximal difference in conjunctival hyperemia between treated and control eyes. The effect was tested in rabbit at a dose of 0.5 (ug/eye)
Felis catus [8] = species: Felis catus; assay: The maximal difference in Intraocular Pressure (IOP) between treated and control eyes. The effect was tested in cats at a dose of 1.0 (ug/eye); format: functional; procedure, shortened: as §2
Felis catus [9] = species: Felis catus; assay: The mean ocular irritation in the treated eyes. An arbitrary scale of from 0 to 3 was used, 0 indicates absence of irritation and 3 complete closure of the lids. The effect was tested in cats at a dose of 3.0 (ug/eye); format: functional; procedure, shortened: as §3
Oryctolagus cuniculus [10] = species: Oryctolagus cuniculus; assay: The mean area between curves for conjunctival hyperemia between treated and control eyes. The effect was tested in rabbit at a dose of 0.5 (ug/eye)
Felis catus [11] = species: Felis catus; assay: The mean area between curves for pupil diameter between treated and control eyes. The effect was tested in cats at a dose of 3.0 (ug/eye); format: functional; procedure, shortened: as §1
Felis catus [12] = species: Felis catus; assay: The maximal difference in […] pupil diameter between treated and control eyes. The effect was tested in cats at a dose of 1.0 (ug/eye); format: functional; procedure, shortened: as §1
Monkey [13] = assay: The maximal difference in Intraocular Pressure (IOP) between treated and control eyes. The effect was tested in monkey at a dose of 3.0 (ug/eye); format: functional, Cercopithecidae
Procedure, shortened: (§4)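 Cynomolgus monkeys trained for IOP measurement were sedated with ketamine (2–3 mg/kg) for transport and seated in restraint chairs under oxibuprocain local anaesthesia. One eye received a 10 µL drop of drug in 0.9% NaCl/0.5% polysorbate 80; the fellow eye received vehicle. IOP was read by pneumatonometer calibrated for monkey eyes before dosing and at 1, 2, 4 and 6 h. Matched-pair t test, n = 6.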

Felis catus [14] = species: Felis catus; assay: The maximal difference in Intraocular Pressure (IOP) between treated and control eyes. The effect was tested in cats at a dose of 3.0 (ug/eye); format: functional; procedure, shortened: as §2
Monkey [15] = assay: The mean area between curves for Intraocular Pressure (IOP) measured in treated and control eyes. The effect was tested in monkey at a dose of 3.0 (ug/eye); format: functional, Cercopithecidae; procedure, shortened: as §4

Q: Which results are given for `CC(C)OC(=O)CCC/C=C\C[C@@H]1[C@@H](/C=C/[C@@H](O)CCc2ccc(-c3ccsc3)cc2)[C@H](O)C[C@@H]1O`?
A: P ABC (Felis catus [1]): -3.3; Imax (Felis catus [2]): -5 mmHg; Pmax (Felis catus [3]): < -1.2 mm; I ABC (Felis catus [4]): <-66; Irritation (Felis catus [5]): 0.2 arbitrary units; I ABC (Felis catus [6]): -63.2; Hmax (Oryctolagus cuniculus [7]): 0.3; Imax (Felis catus [8]): <-4 mmHg; Irritation (Felis catus [9]): 0.6 arbitrary units; H ABC (Oryctolagus cuniculus [10]): <0.8; P ABC (Felis catus [11]): <-9.2; Pmax (Felis catus [12]): -1 mm

Q: Which results are given for `CC(C)OC(=O)CCC/C=C\C[C@@H]1[C@@H](/C=C/[C@@H](O)CCc2ccc(-c3ccco3)cc2)[C@H](O)C[C@@H]1O`?
A: Pmax (Felis catus [3]): -0.6 mm; I ABC (Felis catus [4]): -76.1; Imax (Monkey [13]): 0.3 mmHg; Imax (Felis catus [14]): <-5 mmHg; Hmax (Oryctolagus cuniculus [7]): -0.1; Irritation (Felis catus [9]): 0.6 arbitrary units; H ABC (Oryctolagus cuniculus [10]): -0.2; I ABC (Monkey [15]): 0.5; P ABC (Felis catus [11]): -6

Reference: ChEMBL document CHEMBL1128437, “Derivatives of 17-phenyl-18,19,20-trinorprostaglandin F2 alpha isopropyl ester: potential antiglaucoma agents” (J Med Chem, 1995)
